Experimental data gathered from unrelated publications.
Protocols differ between the studies behind these lines.
STK16: Serine/threonine-protein kinase 16 (STK16, Homo sapiens, UniProt O75716)
PPO3: PPO3 (Agaricus bisporus, UniProt C7FF04)
TAOK3: Serine/threonine-protein kinase TAO3 (TAOK3, Homo sapiens, UniProt Q9H2K8)

Cc1cc(F)cc2c(CCC(=O)N[C@@H]3C(=O)NC[C@H]3O)c(-c3ccc(F)cc3)[nH]c12  inhibition (Adenosine receptor A2a (ADORA2A, Homo sapiens, UniProt P29274); cell-free assay; 10 µM): 15%
NC/C(=C\F)COc1cccc(Cn2c(=S)[nH]c(=O)c3[nH]cnc32)c1  inhibition (Sigma non-opioid intracellular receptor 1 (SIGMAR1, Homo sapiens, UniProt Q99720); ligand displacement, radioligand; 10 µM): < 50%
CC(=O)ON=C1C=CC(=C(C#N)c2ccccc2)C=C1  activity vs control (Aurora kinase B (AURKB, Homo sapiens, UniProt Q96GD4); enzyme activity, inhibitor, ADP detection; 20 µM): 75%
C[C@]1(O)CCCN(c2nc(Nc3ccc(S(=O)(=O)N[C@H]4CC[C@H](CN5CCN(c6ccc(C7CCC(=O)NC7=O)cc6F)CC5)CC4)cc3F)ncc2C(F)(F)F)C1 (stereo partly shown)  remaining binding (STK16; binding, competition with immobilised ligand; 1 µM): 81%
COc1ccc2oc(-c3ccc4nc(N)oc4c3)c/c(=N\c3ccccc3NC(=O)CCN)c2c1  remaining binding (Serine/threonine-protein kinase WNK1 (WNK1, Homo sapiens, UniProt Q9H4A3); binding; 1 µM): 114%
O=C(CCc1cccc(O)c1)N1CCN(Cc2ccc(F)cc2)CC1  kon (PPO3; binding, SPR): 153 M⁻¹ s⁻¹
CCN1/C(=C/C(C)=O)Sc2ccc(F)cc21  inhibition (5-hydroxytryptamine receptor 2A (HTR2A, Homo sapiens, UniProt P28223); ligand displacement, radioligand; 10 µM): 0.75%
Cc1ccc(CN2CCN(C(=O)/C=C/c3ccc(O)cc3O)CC2)cc1  kon (PPO3; binding, SPR): 298 M⁻¹ s⁻¹
CCCCC(=O)Nc1ccc(-c2ccc3ncn(CCC)c(=O)c3c2)cn1  remaining binding (STK16; binding, competition with immobilised ligand; 0.5 µM): 99%
C[C@]1(O)CCCN(c2nc(Nc3ccc(S(=O)(=O)N[C@H]4CC[C@H](CN5CCN(c6ccc(C7CCC(=O)NC7=O)cc6F)CC5)CC4)cc3Cl)ncc2C(F)(F)F)C1 (stereo partly shown)  remaining binding (TAOK3; binding, competition with immobilised ligand; 1 µM): 82%
C1=C/COCc2cc(ccc2OCCN2CCCC2)Nc2nccc(n2)-c2cccc(c2)COC/1  remaining binding (Cytoplasmic tyrosine-protein kinase BMX (BMX, Homo sapiens, UniProt P51813); binding; 0.1 µM): 95%
Cc1cc(O)c(-c2ccc([C@@H](C)CN(C)C)cc2)c2c1[nH]c(=O)c1sccc12  inhibition (Interleukin-1 receptor-associated kinase-like 2 (IRAK2, Homo sapiens, UniProt O43187); cell-free assay, inhibitor; 0.1 µM, lysate): 13.1%
Cc1cc(S(=O)(=O)N[C@H]2CC[C@H](CN3CCN(c4ccc(C5CCC(=O)NC5=O)cc4F)CC3)CC2)ccc1Nc1ncc(C(F)(F)F)c(N2CCC[C@](C)(O)C2)n1 (stereo partly shown)  remaining binding (TAOK3; binding, competition with immobilised ligand; 1 µM): 54%
